# A selection: hits, their analogues and other compounds. The true share with any hit is near 3.4%.
# Efa HMGR inh – inhibitors of class II HMG-CoA reductase from Enterococcus faecalis | purified E. faecalis HMGR, NADPH absorbance 340 nm kinetic | AID 1066 | inhibition, % at 10 µM | 190,000 compounds, 0.41% hits;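 active means inhibition above a set limit, the median over all tested compounds plus 3 SD, cut at about 9.5% in these data; inconclusive means no clear call, values can overlap the other calls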;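 further: enzyme runs in reverse so mevalonate oxidation gives rising NADPH absorbance; 0% = complete reaction with DMSO and 100% = background rate lacking mevalonate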
# Wee1 degr inh – human Wee1 degradation inhibition, primary screen; P30291; HeLa Luc-Wee1K328M stability, luciferase luminescence; 100% = proteasome inhibitor MG132 effect; reporter increase, % at 5 µM; 220,000 compounds, 1.2% hits; AID 1321;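 active means activation above the mean of all tested compounds plus 3 SD, set per screening run, cut at about 8.8% in these data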;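 further: cells exposed to compound for 20 h before luminescence read; 0% = DMSO alone and 100% = MG132 at 30 µM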
# Target sequence (P30291 whole entry K328M): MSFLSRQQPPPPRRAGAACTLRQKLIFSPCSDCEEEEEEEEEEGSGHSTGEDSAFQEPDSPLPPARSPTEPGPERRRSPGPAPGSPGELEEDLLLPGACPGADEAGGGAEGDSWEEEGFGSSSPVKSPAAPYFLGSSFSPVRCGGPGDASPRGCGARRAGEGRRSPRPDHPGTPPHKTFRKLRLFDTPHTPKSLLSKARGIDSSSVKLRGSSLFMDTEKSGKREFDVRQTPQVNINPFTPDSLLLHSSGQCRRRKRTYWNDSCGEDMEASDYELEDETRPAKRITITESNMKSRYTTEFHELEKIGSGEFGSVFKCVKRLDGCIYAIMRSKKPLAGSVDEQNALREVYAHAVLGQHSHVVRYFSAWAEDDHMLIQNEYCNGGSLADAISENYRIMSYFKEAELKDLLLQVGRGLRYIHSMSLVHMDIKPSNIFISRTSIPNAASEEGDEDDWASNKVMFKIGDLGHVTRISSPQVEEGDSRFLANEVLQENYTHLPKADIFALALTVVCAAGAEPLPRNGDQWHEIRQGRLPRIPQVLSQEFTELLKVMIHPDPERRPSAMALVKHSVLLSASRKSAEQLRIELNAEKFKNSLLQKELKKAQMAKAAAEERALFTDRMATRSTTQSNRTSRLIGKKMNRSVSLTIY
# Runt-CBFb FRET – Runt domain-CBFb interaction inhibition. Cerulean-Runt/Venus-CBFb FRET ratio 530/480, 1 h. inhibition, % at 20 µM. AID 1496. 220,000 compounds, 0.46% hits;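 active means inhibition over about 50% at 20 µM in the single-dose screen, limit read from the data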;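 further: 0% = DMSO wells and 100% = excess unlabeled CBFb competitor control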
#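 Measured by: fluorescence energy transfer, 422 nm excitation, 530/480 nm emission; Assay system: Cerulean-Runt domain; Medium: Tris pH 7.5 buffer with BSA; Measure: loss of energy transfer signal; Controls: 5 µM unlabeled CBFb as full-inhibition high control; Incubation: protein complex preformed 1 h, compound exposure 1 h, room temperature, dark.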
# Runt-SMMHC FRET – Runt domain-CBFb-SMMHC interaction inhibition. Q01196+Q13951. 220,000 compounds, 0.74% hits. Cerulean-Runt/Venus-CBFb-SMMHC FRET ratio 530/480, 1 h. inhibition, % at 20 µM. AID 1434;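 active means mean inhibition across duplicate retests at 20 µM reaching about 50%, limit read from the data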;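 further: 0% = DMSO wells and 100% = wells with excess untagged CBFb-SMMHC; inhibitors lower the FRET ratio by blocking Runt binding to CBFb-SMMHC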
# PHOSPHO1 inh – inhibitors of human PHOSPHO1 phosphatase | Q8TCT1 | recombinant PHOSPHO1, absorbance phosphatase assay | inhibition, % at 13.3 µM | 290,000 compounds, 1.1% hits | AID 1565; in the data active means inhibition above about 60%
# RanGTP-Impb inh – disruptors of Ran-importin-beta complex formation – biochemical, FRET, CFP-Ran, YFP-importin-beta, homogeneous, primary screen | cell-free CFP-Ran/YFP-importin-beta FRET ratio | inhibition, % (no concentration beside the values) | 300,000 compounds, 1.1% hits;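 active means more than half of the replicate wells show a fall in the fluorescence ratio signal beyond about 16%, limit read from the data, passing the limit was not always enough; inconclusive means exactly half of the replicate wells pass the set limit; inactive means fewer than half of replicates pass the limit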;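 further: 0% = DMSO wells and 100% = Ran loaded with GDP instead of GTP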
# * hit, by the source's call; ? = inconclusive; . = no result shown; + = active, no number.
SMILES,Efa HMGR inh,Wee1 degr inh,Runt-CBFb FRET,Runt-SMMHC FRET,PHOSPHO1 inh,RanGTP-Impb inh
CC[n+]1c(C)n(-c2ccccc2)c2ccc(C(=O)OC)cc21,16*,0,-10,2,12,2
COC(=O)c1c(NC(=O)CS(=O)(=O)c2ccccc2)sc(C)c1C,.,.,.,.,.,0
N#C/C(=C\c1c(N(Cc2ccccc2)Cc2ccccc2)nc2ccccn2c1=O)C(N)=O,-1,-1,3,7,2,0
CCN(CC)c1ccc(C2C(C(C)=O)C(=O)CC(C)(O)C2C(C)=O)cc1 (centres undefined),.,-1,.,.,.,5
CCn1nc(NC(=O)Cc2ccc(OC)cc2)c2cc3cccc(C)c3nc21,.,-1,82*,82*,12,24*
OC(C#CCN1CCCCCC1)(c1ccccc1)c1cccnc1 (centres undefined),.,3,-1,1,27,-3
O=C(CNC(=O)C(c1ccccc1)c1ccccc1)N/N=C\c1ccc(C(=O)O)cc1,.,.,.,.,0,4
COc1ccc(CN(Cc2cc3cccc(C)c3n3nnnc23)C(=O)N2CCOCC2)cc1,-4,-2,0,2,31,2
COc1ccccc1OCC(=O)N/N=C1\CCCCc2ccccc21,.,6,0,2,15,0
CCOC(=O)c1c(NC(=O)Cc2ccccc2)sc2c1CCN(C)C2,.,.,.,.,-16,76*
COc1ccc(NC(=O)CN2C(=O)NC(c3ccccc3)(c3ccccc3)C2=O)cc1,.,.,.,.,12,3
COc1ccc(N2C(=O)C(CC(=O)Nc3ccccc3)N(Cc3ccccn3)C2=S)cc1 (centres undefined),0,9.1*,1,4,9,-1
Cc1ccc2nc(SCC(=O)Nc3cccc(F)c3)nc(=O)n2c1,.,.,.,.,.,0
Cc1ccc(CN2CC(C(=O)Nc3ccc(C)cn3)CC2=O)cc1 (centres undefined),.,.,.,.,.,1
CCOc1ccc(CN2CCN(Cc3cc4ccccc4[nH]3)CC2CCO)cc1 (centres undefined),14*,1,4,-7,52,21*
Cc1ccc(NC(=O)CSc2ncccn2)cc1F,-5,1,1,-1,2,96*
CCC1C(C#N)=C(SCC(N)=O)NC2=C1C(=O)CC(C)(C)C2 (centres undefined),.,-3,6,37,-95,4
Cn1ncc(Br)c1C(=O)Nc1cccc(C(F)(F)F)c1,.,-4,0,2,18,0
Cc1nnc(NC(=O)c2ccco2)s1,-3,-1,0,4,-12,6
C=CCN1C(=O)C(CC(=O)Nc2ccc(OC)cc2)N(Cc2ccco2)C1=S (centres undefined),-2,1,15,12,-109,-1
CCCn1c(C)cc(C(=O)COC(=O)c2nccnc2N)c1C,-4,5,11,7,9,25*
Nc1c([N+](=O)[O-])cc(-c2cnc[nH]2)cc1[N+](=O)[O-],0,-1,0,1,8,3
Cc1ccccc1-n1c(SCC(=O)N2CCN(c3ccccc3)CC2)nnc1-c1ccncc1,-4,3,0,3,66*,?
COc1ccccc1NC(=O)N(CCCN1CCOCC1)Cc1cc2cc3c(cc2[nH]c1=O)OCO3,.,.,-5,-8,24,-13
CCN(CC)c1ccc(/C=C(/C#N)C(=O)NCc2ccccc2)o1,-3,2,-26,-19,2,55*
SMILES,Efa HMGR inh,Wee1 degr inh,Runt-CBFb FRET,Runt-SMMHC FRET,PHOSPHO1 inh,RanGTP-Impb inh
Cc1ccc2[nH]c3c(c2c1)SC(C)(C)CC3=O,1,0,18,29,18,21*
Cc1ccc(S(=O)(=O)NC(C)(C)C)cc1C(=O)OCC(=O)N1CCCC1=O,.,.,.,.,.,3
COc1cc(/C=N/Nc2cc(C)nc(NS(=O)(=O)c3ccccc3)n2)ccc1O,.,10*,8,1,51,0
CCC1(C(=O)OC)NC(c2ccco2)C2C(=O)N(c3ccc(F)cc3)C(=O)C21 (centres undefined),-4,7,0,0,22,-1
O=C(CSc1ccc(-c2ccccn2)nn1)Nc1cccc(F)c1,.,.,.,.,61*,-2
OC(C#CCN1CCCC1)(c1ccccc1)c1cccnc1 (centres undefined),.,10*,2,-7,25,1
CC1CCN(CCCNC(=O)Cn2ncc3c([nH]c4ccccc43)c2=O)CC1,.,.,.,.,36,5
CCN(CC)c1ccc2cc(C(N)=O)c(=O)oc2c1,-2,0,4,95*,-20,153*
O=C1N(Cc2ccccc2)c2ccc(Cl)cc2C12OCCO2,.,.,.,.,.,4
CCOP(=O)(NC(c1ccccc1)c1nc2ccccc2[nH]c1=O)OCC (centres undefined),.,.,.,.,61*,-4
O=C(Nc1cccc(-n2cccn2)c1)C1CCCN(Cc2ccc(C#CCCO)cc2)C1 (centres undefined),.,.,.,.,48,-1
Cc1nn(C)c(C)c1S(=O)(=O)N(CC(=O)NCCCN1CCC(C)CC1)c1ccc(C(C)C)cc1,.,.,.,.,1,5
Cc1ccc(N2CC(NS(=O)(=O)c3cccnc3)CC2=O)cc1C (centres undefined),.,.,.,.,.,32*
CN1C(=O)/C(=C/c2ccc3c(c2)OCO3)N=C1c1ccccc1,-3,2,1,15,-7,17*
Cc1ccc2c(c1)c(=O)c1c3n2CCN(C(=O)CCl)C3CC1 (centres undefined),-1,-2,1,-16,80*,-4
Cc1ccc(C(=O)N/C(=C\c2ccc(F)cc2)C(=O)NCc2ccncc2)cc1,-3,-1,0,-2,-2,0
Cc1ccc(C2/C(=C(/O)c3ccccc3)C(=O)C(=O)N2CCN2CCOCC2)o1 (centres undefined),-7,-1,-3,-9,76*,2
CCN(CC)CCOC(=O)c1ccc(Cl)cc1Cl,-4,-2,0,-4,23,1
COc1ccc(/C=C(/NC(=O)c2ccc(C)cc2)C(=O)NCc2ccncc2)cc1,.,.,.,.,70*,2
O=c1[nH]cc(N(CCO)CCO)c(=O)[nH]1,.,9.5*,-1,0,27,1
Cc1ccc(-c2c3c(=O)n(C)c(=O)n(C)c3cn2Cc2cccnc2)cc1,-3,24*,-1,0,-1,-1
CCOc1ccc(N2C(=O)CC(N3CCN(c4ccccc4F)CC3)C2=O)cc1 (centres undefined),4,14*,-2,-1,-12,-4
COc1ccc(-n2nc3c(c2NC(=O)COc2cccc(OC)c2)CS(=O)(=O)C3)cc1,.,.,.,.,48,1
O=C(Nc1c2ccccc2nc2ccccc12)C(Cl)(Cl)Cl,-1,3,12,-14,36,135*
